From paper PMC3747510 (Scientific Reports, 2013)

How the values were obtained:
[1] = target: T1, Human mitochondrial LeuRS (Homo sapiens, UniProt Q15031); test: Aminoacylation inhibition; type: biochemical
T1 sequence (Q15031 1-903): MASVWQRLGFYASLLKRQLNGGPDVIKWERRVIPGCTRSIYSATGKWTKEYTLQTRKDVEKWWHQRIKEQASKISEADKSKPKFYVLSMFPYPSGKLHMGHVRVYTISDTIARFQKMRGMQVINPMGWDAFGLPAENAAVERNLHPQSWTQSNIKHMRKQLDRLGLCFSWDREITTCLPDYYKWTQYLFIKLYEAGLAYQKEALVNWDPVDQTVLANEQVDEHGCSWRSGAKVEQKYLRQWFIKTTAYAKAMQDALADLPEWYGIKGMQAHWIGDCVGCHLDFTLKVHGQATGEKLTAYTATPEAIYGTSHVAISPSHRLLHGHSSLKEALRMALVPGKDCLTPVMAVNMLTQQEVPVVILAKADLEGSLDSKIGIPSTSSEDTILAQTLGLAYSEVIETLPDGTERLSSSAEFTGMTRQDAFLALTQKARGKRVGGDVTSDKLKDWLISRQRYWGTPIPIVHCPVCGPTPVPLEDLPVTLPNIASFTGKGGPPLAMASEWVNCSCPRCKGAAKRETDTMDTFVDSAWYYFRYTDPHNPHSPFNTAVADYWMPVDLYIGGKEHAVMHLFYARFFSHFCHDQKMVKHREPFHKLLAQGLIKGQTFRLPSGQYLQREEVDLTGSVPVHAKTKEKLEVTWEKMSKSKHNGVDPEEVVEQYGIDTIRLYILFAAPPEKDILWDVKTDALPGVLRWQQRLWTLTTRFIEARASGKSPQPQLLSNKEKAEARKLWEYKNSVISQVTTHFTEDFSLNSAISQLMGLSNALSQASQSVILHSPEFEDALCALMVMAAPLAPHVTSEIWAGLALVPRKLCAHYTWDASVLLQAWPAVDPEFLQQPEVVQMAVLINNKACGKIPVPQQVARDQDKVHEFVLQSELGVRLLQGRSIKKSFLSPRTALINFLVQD
Procedure, shortened: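 Human cytosolic or mitochondrial LeuRS, expressed in E. coli. Aminoacylation run at 30°C. At least six test-compound concentrations were tested, with enzyme amount set to form 10 pmol Leu-tRNALeu in 5 min. IC50 was taken from a fitted dose-response curve, as the mean of at least two independent experiments.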

SpLeuRS-MmLinker = test: Aminoacylation by SpLeuRS-MmLinker chimeric mutant; type: biochemical, Streptococcus pneumoniae; conditions: 50 μM ZCL039
Procedure, shortened: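 Aminoacylation at 37°C, started with 4 mM ATP. Point mutants were made by site-directed mutagenesis. The MmLinker chimera has CP1 Lys226–Thr411 replaced by a nonapeptide. Means of three independent experiments.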

E. coli LeuRS (EcLeuRS) = E. coli LeuRS (EcLeuRS) (Escherichia coli, UniProt P07813); test: Aminoacylation inhibition; type: biochemical
Chain of E. coli LeuRS (EcLeuRS) (P07813 whole entry): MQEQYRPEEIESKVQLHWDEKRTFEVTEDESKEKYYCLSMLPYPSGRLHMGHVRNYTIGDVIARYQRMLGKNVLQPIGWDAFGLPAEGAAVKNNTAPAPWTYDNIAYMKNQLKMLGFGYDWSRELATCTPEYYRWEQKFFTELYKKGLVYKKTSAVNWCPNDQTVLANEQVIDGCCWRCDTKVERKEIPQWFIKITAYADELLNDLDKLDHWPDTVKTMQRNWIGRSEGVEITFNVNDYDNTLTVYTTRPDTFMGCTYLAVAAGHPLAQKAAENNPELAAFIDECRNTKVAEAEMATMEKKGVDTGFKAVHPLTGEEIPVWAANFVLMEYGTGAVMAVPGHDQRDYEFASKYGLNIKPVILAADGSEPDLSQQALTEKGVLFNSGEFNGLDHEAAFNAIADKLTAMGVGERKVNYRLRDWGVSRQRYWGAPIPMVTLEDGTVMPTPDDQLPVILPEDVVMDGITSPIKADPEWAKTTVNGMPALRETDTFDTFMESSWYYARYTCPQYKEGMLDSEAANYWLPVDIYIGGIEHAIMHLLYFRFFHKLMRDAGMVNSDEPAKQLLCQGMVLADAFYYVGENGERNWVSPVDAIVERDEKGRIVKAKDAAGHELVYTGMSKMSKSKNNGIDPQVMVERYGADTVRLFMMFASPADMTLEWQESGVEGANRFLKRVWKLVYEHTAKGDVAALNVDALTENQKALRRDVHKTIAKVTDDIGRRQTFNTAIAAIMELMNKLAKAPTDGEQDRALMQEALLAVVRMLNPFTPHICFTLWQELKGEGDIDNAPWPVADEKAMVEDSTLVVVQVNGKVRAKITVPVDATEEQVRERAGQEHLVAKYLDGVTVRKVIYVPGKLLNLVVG
Procedure, shortened: (§1)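 Aminoacylation at 37°C with [3H]leucine, started with 4 mM ATP, in Tris-HCl pH 7.5 buffer. Each LeuRS was used at equal activity, i.e. forming 10 pmol Leu-tRNALeu in 5 min. At least six test-compound concentrations were tested. IC50 was taken from a fitted dose-response curve, as the mean of at least two independent experiments.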

HEK 293 = test: Cell proliferation assay; type: cell-based; conditions: Homo sapiens, HEK293, read-out: IC50, Human cell lines, HEK 293
Procedure, shortened: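 Cells in DMEM/10% FBS, 37°C, 5% CO2. Seeded from 1 × 10^5 cells/mL and allowed to adhere overnight. Test compound added at 2.5–100 μg/mL (0.5% DMSO final), five wells per concentration. Incubated 0, 24, 48 or 72 h, then 4 h with MTS/PMS (20:1), and A492 read. DMSO and medium-only controls. IC50 by nonlinear regression against log concentration.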

SpLeuRS = target: T2, SpLeuRS (Streptococcus pneumoniae serotype 4, UniProt Q97SS0); test: Post-transfer editing; type: biochemical; conditions: 5 or 50 μM ZCL039, 1 μM [3H]Met-SptRNALeu
T2 sequence (Q97SS0 1-833): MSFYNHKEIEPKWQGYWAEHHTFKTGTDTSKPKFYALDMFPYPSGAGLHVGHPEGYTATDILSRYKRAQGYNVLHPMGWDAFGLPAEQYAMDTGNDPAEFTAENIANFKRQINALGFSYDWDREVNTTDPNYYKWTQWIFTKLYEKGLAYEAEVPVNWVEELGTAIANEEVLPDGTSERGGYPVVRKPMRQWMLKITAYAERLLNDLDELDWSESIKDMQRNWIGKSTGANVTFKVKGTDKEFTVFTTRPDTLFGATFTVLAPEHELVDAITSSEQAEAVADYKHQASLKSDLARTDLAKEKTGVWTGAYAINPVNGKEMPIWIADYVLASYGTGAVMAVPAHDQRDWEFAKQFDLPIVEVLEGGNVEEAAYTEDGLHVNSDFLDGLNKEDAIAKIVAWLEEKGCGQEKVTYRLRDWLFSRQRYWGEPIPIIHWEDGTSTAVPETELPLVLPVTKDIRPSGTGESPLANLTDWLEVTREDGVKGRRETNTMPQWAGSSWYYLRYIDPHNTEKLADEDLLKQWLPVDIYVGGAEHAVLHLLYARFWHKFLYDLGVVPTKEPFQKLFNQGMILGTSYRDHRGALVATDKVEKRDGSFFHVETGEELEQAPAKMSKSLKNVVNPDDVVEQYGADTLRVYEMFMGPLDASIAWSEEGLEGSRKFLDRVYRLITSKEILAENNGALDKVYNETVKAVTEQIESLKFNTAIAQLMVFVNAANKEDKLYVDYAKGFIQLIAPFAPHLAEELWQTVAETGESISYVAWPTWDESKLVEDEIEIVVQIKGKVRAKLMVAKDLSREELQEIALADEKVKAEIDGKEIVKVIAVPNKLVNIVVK
Procedure, shortened: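 Enzyme and test compound were preincubated 20 min. Substrate was mischarged with the EcLeuRS-D345A editing mutant (30 min, 37°C), then acid-phenol extracted. Controls: DMSO, and no-enzyme spontaneous hydrolysis. Means of three experiments.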

[2] = target: T3, S. pneumoniae LeuRS (SpLeuRS) (Streptococcus pneumoniae serotype 4, UniProt Q97SS0); test: Aminoacylation inhibition; type: biochemical
T3 sequence (Q97SS0 1-833): T2 sequence (Q97SS0 1-833)
Procedure, shortened: as §1

## OB1OCc2ccc(C(O)c3ccccc3)cc21 (stereo not shown) [ZCL039, [6-(1-phenyl-1-hydroxylmethyl)]-1,3-dihydro-1-hydroxy-2,1-benzoxaborole]
[1]
  IC50: > 250 µM
SpLeuRS-MmLinker
  Effect on tRNA charging activity of SpLeuRS-MmLinker: not affected
E. coli LeuRS (EcLeuRS)
  IC50: 8.25 ± 1.2 µM
E. coli LeuRS (EcLeuRS); printed as higher
  IC50 towards SpLeuRS relative to EcLeuRS: 5 fold
HEK 293
  IC50: > 200 µM
SpLeuRS
  Effect on hydrolysis of mischarged Met-SptRNALeu (editing): severely block
[2]
  IC50: 1.72 ± 0.05 µM
